Assay outcomes from PubChem BioAssay.
Sampled rows, rich in hits. Any-hit rate of the full collection: about 2.3%.
TRPC4 potent: positive allosteric modulators of TRPC4, primary screen, cell-based, mouse TRPC4beta, HEK293 mu-opioid, Fluo-4 calcium; Short transient receptor potential channel 4 (Mus musculus), Q9QUQ5; DAMGO EC20, Fluo-4 Ca2+ flux; hits give high values; B-score at 10 µM; 310,000 compounds, 0.42% hits; AID 2227, 2009;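 active means B-score of calcium response area above 5 SD of library B-scores, with initial fluorescence ratio within 5 SD of library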
TRPC4 block: inhibitors of mouse TRPC4 channel, primary screen, Fluo4 calcium, HEK293 TRPC4beta/mu-opioid cells; Short transient receptor potential channel 4 (Mus musculus), Q9QUQ5; DAMGO-evoked Fluo4 calcium flux; hits give low values; B-score at 10 µM; 300,000 compounds, 0.39% hits; AID 2247, 2010;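 active means B-score over 3 SD under the library average, no early fluorescence shift, positive overall ratio signal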
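Assay system: HEK293 cells with stable TRPC4beta plus mu-opioid receptor expression; Probe or stimulus: DAMGO in two steps, submaximal then maximal; Dosing: single-point compound dosing; Measured by: Fluo4 calcium-dye fluorescence, kinetic read; Read-out basis: B score from integrated Fluo4 fluorescence ratio.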
TRPC4 act: activators of mouse TRPC4 channel, primary screen, Fluo4 calcium, HEK293 TRPC4beta/mu-opioid cells; Short transient receptor potential channel 4 (Mus musculus), Q9QUQ5; Fluo4 calcium fluorescence; hits give high values; B-score at 10 µM; 310,000 compounds, 0.49% hits;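 active means B-score above 5 SD of library B-scores, and initial fluorescence ratio not above library mean plus 5 SD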;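 further: positive B-score marks a calcium rise read as TRPC4 activation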
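Assay system – TRPC4beta and mu-opioid receptor HEK293 stable cells · Measured by – Fluo4 fluorescence, kinetic · Schedule – dye loading 45 min room temperature, 110 s kinetic read · Read-out – B-scored integrated calcium fluorescence ratio · Controls – buffer and maximal DAMGO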
TRPC6 act: mouse TRPC6 channel activators, primary screen, cell-based, HEK293, membrane potential dye | HEK293-TRPC6 membrane potential dye fluorescence; hits give high values | Short transient receptor potential channel 6 (Mus musculus), Q61143 | 310,000 compounds, 0.13% hits | B-score at 10 µM;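 active means B-score of the integrated fluorescence ratio above library mean plus 3 SD, and starting fluorescence ratio within library mean plus 5 SD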;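 further: higher score means more depolarization so channel activation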
Target sequence (Q61143 whole entry, looked up): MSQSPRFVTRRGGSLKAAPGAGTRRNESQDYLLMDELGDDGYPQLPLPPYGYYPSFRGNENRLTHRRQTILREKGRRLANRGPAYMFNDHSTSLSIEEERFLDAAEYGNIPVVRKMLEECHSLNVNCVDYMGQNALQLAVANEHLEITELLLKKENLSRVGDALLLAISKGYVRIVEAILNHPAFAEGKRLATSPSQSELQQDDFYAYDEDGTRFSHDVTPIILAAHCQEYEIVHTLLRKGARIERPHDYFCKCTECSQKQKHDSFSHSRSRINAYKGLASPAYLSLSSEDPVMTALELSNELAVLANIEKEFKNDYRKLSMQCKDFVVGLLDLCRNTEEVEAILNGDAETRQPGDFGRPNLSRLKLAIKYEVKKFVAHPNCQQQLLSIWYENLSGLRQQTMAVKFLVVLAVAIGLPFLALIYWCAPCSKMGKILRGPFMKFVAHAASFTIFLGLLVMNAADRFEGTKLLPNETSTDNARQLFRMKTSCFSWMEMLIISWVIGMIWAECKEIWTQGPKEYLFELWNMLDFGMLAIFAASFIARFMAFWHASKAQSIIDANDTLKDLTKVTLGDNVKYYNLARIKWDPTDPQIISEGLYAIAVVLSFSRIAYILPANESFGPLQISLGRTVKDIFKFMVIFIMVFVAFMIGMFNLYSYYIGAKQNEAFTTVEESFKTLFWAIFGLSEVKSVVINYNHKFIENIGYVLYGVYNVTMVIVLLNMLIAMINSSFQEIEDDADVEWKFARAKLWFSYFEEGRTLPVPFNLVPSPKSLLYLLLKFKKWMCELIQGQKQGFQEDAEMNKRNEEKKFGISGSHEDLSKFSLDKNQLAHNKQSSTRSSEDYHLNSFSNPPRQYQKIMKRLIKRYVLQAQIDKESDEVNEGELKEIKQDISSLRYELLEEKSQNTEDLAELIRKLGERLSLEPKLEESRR
TRPC6 inhibitor: mouse TRPC6 channel inhibitors, primary screen, cell-based, HEK293, membrane potential dye; ACh-evoked depolarization; hits give low values; AID 2553, 2010; B-score at 10 µM; 310,000 compounds, 1.1% hits; Short transient receptor potential channel 6 (Mus musculus), Q61143;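 active means B-score under library mean minus 3 SD, initial fluorescence not abnormally high, positive integrated signal ratio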;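 further: B-score derived from integrated fluorescence ratio over the kinetic read; more negative B-score means stronger inhibition of depolarization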
TRPC4 sel inh 2: mouse TRPC4 off-target activity of TRPC6 inhibitors, second screen; shares compounds with TRPC6 inhibitor; HEK293 TRPC4/MOR, membrane potential dye fluorescence; channel activated by saturating DAMGO dose; inhibition, % at 10 µM; 920 compounds, 42% hits;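 active means compounds whose fluorescence signal differed from control wells by over 3 SD, either direction, in both duplicate plates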
TRPC4 spec: mouse TRPC4 modulation by TRPC6 hits, confirmation, selectivity assay for TRPC6 inhibitor project, cell-based, HEK293 TRPC4/mu-opioid, membrane potential dye; shares compounds with TRPC6 inhibitor; membrane potential fluorescence; activity change, negative = inhibition, % at 10 µM; 920 compounds, 61% hits; AID 2777, 2010;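 active means rise or fall in signal beyond 3 SD of buffer-only wells in both replicate plates, either sign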;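 further: integrated kinetic ratio of fluorescence range over baseline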
HEK293 MPD ctr 2-1: nonspecific membrane potential effects, parental HEK293, confirmation, counter-screen for TRPC6 inhibitor project, cell-based, second counter screen; AID 2779, 2010; shares compounds with TRPC6 inhibitor; parental HEK293 membrane potential dye fluorescence; maximal acetylcholine challenge after compound addition; signal change vs control, % at 10 µM; 920 compounds, 31% hits;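 active means membrane potential signal moving either way by over 3 SD of the maximum-effect control, in both duplicate plates, meaning non-specific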
HEK293 MPD ctr-1: membrane potential modulation in parental HEK293, confirmation, counter-screen for TRPC6 inhibitor project, cell-based; shares compounds with TRPC6 inhibitor; membrane potential signal change, % at 10 µM; 920 compounds, 60% hits; parental HEK293 membrane potential dye fluorescence;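 active means membrane potential signal shifting up or down by more than 3 SD of buffer-only wells, on both duplicate plates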
HEK293 MPD ctr-2: parental HEK293 membrane potential modulation, confirmation, counter-screen for TRPC6 modulator project, cell-based | 2,400 compounds, 51% hits | shares compounds with TRPC6 inhibitor | membrane potential dye fluorescence | membrane potential signal change, % at 10 µM;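 active means membrane potential signal moves up or down beyond 5 SD from buffer-only wells, on both duplicate plates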
HEK293 MPD ctr 2-2: second check of TRPC6 modulator effects in parental HEK293 cells; membrane potential dye fluorescence; after compound, maximal acetylcholine stimulation; shares compounds with TRPC6 inhibitor; inhibition, % at 10 µM; 2,400 compounds, 14% hits;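 active means membrane potential signal drops by more than 5 SD from the mean control signal, in both duplicate plates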
TRPC4 ctr mod: TRPC4 modulation by TRPC6 hit compounds, confirmation, selectivity assay for TRPC6 modulator project, cell-based, HEK293 TRPC4/mu-opioid, membrane potential dye, mouse. shares compounds with TRPC6 inhibitor. membrane potential fluorescence. percent change from control (negative = decrease, positive = increase), % at 10 µM. 2,400 compounds, 69% hits. AID 488927, 2010;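 active means membrane potential signal moved up or down beyond 5 SD of buffer control wells, in both duplicate plates, actives on both sides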
TRPC4/MOR inh 2: mouse TRPC4 off-target activity of TRPC6 modulators, second screen | shares compounds with TRPC6 inhibitor | HEK293 TRPC4/mu-opioid, membrane potential dye fluorescence; stimulated with maximal-effect DAMGO | inhibition, % at 10 µM | 2,400 compounds, 55% hits;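 active means drop in membrane potential signal beyond 5 SD of the control wells in both duplicate plates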;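 further: TRPC4 counter screen for TRPC6 hits run under conditions tuned for TRPC6 not TRPC4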
TRPC6 block conf: mouse TRPC6 channel inhibitors, confirmation, HEK293 cells, membrane potential dye, duplicate; shares compounds with TRPC6 inhibitor; ACh-evoked depolarization; inhibition, % at 10 µM; 3,300 compounds, 43% hits; AID 488960, 2010;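 active means fluorescence ratio falls more than 5 SD below the full-stimulation control mean, in both duplicate runs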;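 further: integrated fluorescence ratio of peak minus minimum over baseline after agonist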
TRPC6 act confirm: mouse TRPC6 channel activators, confirmation, HEK293 cells, membrane potential dye, duplicate; 2,800 compounds, 11% hits; activation, % at 10 µM; shares compounds with TRPC6 inhibitor; HEK293-TRPC6 membrane potential dye fluorescence, FDSS;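 active means ratio signal rise beyond 5 SD above unstimulated control wells' mean, seen in both duplicate runs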
Numbers stand for hits; – = inactive; · = no result shown.

SMILES	TRPC4 potent	TRPC4 block	TRPC4 act	TRPC6 act	TRPC6 inhibitor	HEK293 MPD ctr-2	HEK293 MPD ctr 2-2	TRPC4 ctr mod	TRPC4/MOR inh 2	TRPC6 block conf	TRPC6 act confirm	others
Nc1nc(Nc2ccc(Cl)cc2)nc2ccccc12	–	–	–	–	-11.6	-163.0%	89.5%	-36.5%	88.0%	84.0%	–
COCCCNC(=O)c1ccc2c(c1)OCO2	–	–	–	–	–	·	·	·	·	·	·
CC(=O)Nc1ccc(S(=O)(=O)N2CCCN(S(=O)(=O)c3ccc(C)cc3)CC2)cc1	–	–	–	–	-7.44	·	·	·	·	–	–	TRPC4 sel inh 2=–;TRPC4 spec=–;HEK293 MPD ctr 2-1=–;HEK293 MPD ctr-1=–
Cc1nn(C)c(C(=O)N2CCOCC2)c1Cl	–	–	–	–	–	·	·	·	·	·	·
CN(C)c1ccc(/C=C/c2cccc[n+]2[O-])cc1	–	–	–	–	–	·	·	·	·	·	·
CC(=O)c1cccc(N(C(=O)CNC(=O)c2cccs2)C(C(=O)NCC2CCCO2)c2ccccc2)c1 (centres undefined)	–	–	–	–	–	·	·	·	·	·	·
COc1ccc(CN(C)C(=O)c2ccc(NC(=O)CC3SC(N4CCCC4)=NC3=O)cc2)c(OC)c1OC (centres undefined)	–	–	–	–	–	·	·	·	·	·	·
CCCC[C@H]1COCCS(=O)(=O)N1Cc1ccc(Br)cc1	–	–	–	–	–	·	·	·	·	·	·
COc1ccc(Cc2nc3ccc(C(=O)NCCCSC)cc3o2)cc1OC	–	–	–	–	–	·	·	·	·	·	·
Cc1c(C)n(C)c2ccc(C(=O)NCCCN3CCN(c4ccc(F)cc4)CC3)cc12	–	–	–	–	–	·	·	·	·	·	·
CCN1C(=O)[C@H]2[C@@H](c3ccc(C)cc3)N3C(=O)N(c4cccc(F)c4)C(=O)[C@@]3(C)[C@H]2C1=O	–	–	–	–	–	·	·	·	·	·	·
CCCCCN1C=CC=C/C1=C\C=C(C#N)C#N	–	–	–	14.9	-5.34	712.5%	–	–	–	–	100.0%
Cc1cc(=O)n2[nH]c(N)c(N=Nc3ccccc3)c2n1	–	–	–	–	–	·	·	·	·	·	·
COc1ccc(CN2C(=O)CCCc3ccccc32)cc1	–	–	–	–	-5.7	–	–	–	–	–	–
COc1ccc(-n2nc(C(=O)c3cccs3)cc(-c3nc4ccccc4[nH]3)c2=N)cc1	–	–	–	–	-9.7	·	·	·	·	61%	–	TRPC4 sel inh 2=46%;TRPC4 spec=-22%;HEK293 MPD ctr 2-1=37%;HEK293 MPD ctr-1=-238%
Cc1ccc(S(=O)(=O)NCCNC(=O)c2ccc(C)nc2)cc1	–	–	–	–	-6.3	–	–	–	–	–	·
CCN1CCCc2cc(CN(CCN3CCOCC3)C(=O)Nc3ccc(C)c(C)c3)ccc21	–	–	–	–	-5	–	–	–	41%	–	–
CCOC(=O)N1CCN(CC(=O)Nc2nnc(C(F)(F)F)s2)CC1	–	–	–	–	–	·	·	·	·	·	·
O=c1c2ccccc2nc(SCc2ccc([N+](=O)[O-])cc2)n1CCCO	–	-6	–	–	-5.46	–	–	–	83.5%	–	–
CCCC[n+]1ccc(-c2nc3ccc([N+](=O)[O-])cc3[nH]2)cc1	–	–	–	–	-6.79	·	·	·	·	73.0%	–	TRPC4 sel inh 2=56.0%;TRPC4 spec=-16.8%;HEK293 MPD ctr 2-1=-90.0%;HEK293 MPD ctr-1=-262.5%
CC1(C)Cc2c(cnn2-c2ccc(F)cc2)C(NC(=O)CN2CCCC2=O)C1 (centres undefined)	–	–	–	–	–	·	·	·	·	·	·
Cc1ccccc1NC(=O)c1ccc(NC(=O)C2CCCO2)cc1 (centres undefined)	–	–	–	–	–	·	·	·	·	·	·
CN(C)C=Nc1c(Br)cc(Br)c2nonc12	–	–	–	25	–	984%	–	136%	–	–	190%
CCOc1ccc(CCNC(=O)Nc2cccc(OC)c2)cc1OCC	–	–	–	–	–	·	·	·	·	·	·
Cc1cccc(-n2nc(C(=O)c3ccco3)cc(-c3nc4ccccc4[nH]3)c2=N)c1	–	–	–	–	-5.4	–	–	20%	45%	–	–
S=C(NCCN1CCOCC1)N/N=C/c1c2ccccc2cc2ccccc12	–	–	–	–	-5.15	260.0%	–	-22.5%	–	–	–
CC(C)C(Sc1nc(-c2ccccc2)cc(-c2ccccc2)c1C#N)C(=O)O (centres undefined)	–	–	–	13.3	–	355.0%	–	66.5%	–	–	126.0%
Cc1cccc(-c2nc3c(s2)CCc2onc(-c4ccc(Br)cc4)c2-3)c1	–	–	–	–	–	·	·	·	·	·	·
